Measured values reported in ChEMBL document CHEMBL1145972, “In vitro and in vivo characterization of 3-[2-[6-(2-tert-butoxyethoxy)pyridin-3-yl]-1H-imidazol-4-yl]benzonitrile hydrochloride salt, a potent and selective NPY5 receptor antagonist” (J Med Chem, 2003).

Assays:
[1] = Cmax in the CSF of male wistar rats; assay type: ADME, organism-based, Cerebrospinal fluid; settings: rat
Summary of the method: (§1)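 Male Wistar rats with jugular vein cannula, free access to food and water, given 30 mg/kg by oral gavage in 30% w/v β-cyclodextrin. Plasma, whole brain and CSF sampled over a time course (through 6–8 h); one animal per time point.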

[2] = Cmax in the brain of male wistar rats; assay type: ADME, organism-based; settings: rat; summary of the method: as §1
[3] = Cmax in the plasma of male wistar rats; assay type: ADME, organism-based; settings: rat; summary of the method: as §1
[4] = t1/2 in the CSF of male wistar rats; assay type: ADME, organism-based, Cerebrospinal fluid; settings: rat; summary of the method: as §1
[5] = t1/2 in the brain of male wistar rats; assay type: ADME, organism-based; settings: rat; summary of the method: as §1
[6] = t1/2 in the plasma of male wistar rats; assay type: ADME, organism-based; settings: rat; summary of the method: as §1
[7] = tmax in the CSF of male wistar rats; assay type: ADME, organism-based, Cerebrospinal fluid; settings: rat; summary of the method: as §1
[8] = tmax in the brain of male wistar rats; assay type: ADME, organism-based; settings: rat; summary of the method: as §1
[9] = tmax in the plasma of male wistar rats; assay type: ADME, organism-based; settings: rat; summary of the method: as §1
[10] = system: HMCB cell line; experiment: Inhibitory activity against calcium mobilization in NPY5 transfected human bowes melanoma cell line.; assay type: functional, cell-based
Summary of the method: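 Ca2+ mobilization read-out in human Bowes melanoma (HMCB) cells transfected with NPY5.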

[11] = target: T1, Neuropeptide Y receptor type 1 (Homo sapiens, UniProt P25929); experiment: Inhibitory activity against Neuropeptide Y receptor type 1
T1 sequence (P25929 whole entry): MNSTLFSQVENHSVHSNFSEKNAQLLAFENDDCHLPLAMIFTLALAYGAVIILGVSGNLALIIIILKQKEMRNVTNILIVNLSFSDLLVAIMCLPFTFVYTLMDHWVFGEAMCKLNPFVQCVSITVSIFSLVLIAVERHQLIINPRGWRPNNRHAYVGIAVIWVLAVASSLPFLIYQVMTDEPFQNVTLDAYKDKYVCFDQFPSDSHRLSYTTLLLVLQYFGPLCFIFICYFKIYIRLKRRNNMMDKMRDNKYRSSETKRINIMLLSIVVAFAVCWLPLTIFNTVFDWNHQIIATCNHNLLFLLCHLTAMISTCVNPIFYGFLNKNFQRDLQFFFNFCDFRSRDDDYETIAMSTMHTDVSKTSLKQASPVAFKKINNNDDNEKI
Summary of the method: (§2)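 Cloned human chimeric NPY receptors, displacement of [125I]PYY radioligand.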

[12] = target: T2, Neuropeptide Y receptor type 2 (Homo sapiens, UniProt P49146); experiment: Inhibitory activity against Neuropeptide Y receptor type 2; summary of the method: as §2
T2 sequence (P49146 whole entry): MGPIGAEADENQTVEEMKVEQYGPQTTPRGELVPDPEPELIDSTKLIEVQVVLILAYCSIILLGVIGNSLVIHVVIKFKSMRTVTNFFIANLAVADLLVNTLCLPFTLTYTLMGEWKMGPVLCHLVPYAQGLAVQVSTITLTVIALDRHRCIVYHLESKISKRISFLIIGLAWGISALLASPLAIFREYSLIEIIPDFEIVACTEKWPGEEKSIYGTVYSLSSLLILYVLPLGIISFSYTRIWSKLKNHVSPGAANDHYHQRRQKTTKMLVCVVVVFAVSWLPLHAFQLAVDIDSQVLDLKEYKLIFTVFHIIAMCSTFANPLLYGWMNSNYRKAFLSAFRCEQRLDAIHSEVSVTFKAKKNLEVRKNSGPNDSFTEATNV

[13] = target: T3, Neuropeptide Y receptor type 5 (Homo sapiens, UniProt Q15761); experiment: Binding affinity to the human Neuropeptide Y receptor type 5 was determined using [125I]- [PYY] as radioligand
T3 sequence (Q15761 whole entry): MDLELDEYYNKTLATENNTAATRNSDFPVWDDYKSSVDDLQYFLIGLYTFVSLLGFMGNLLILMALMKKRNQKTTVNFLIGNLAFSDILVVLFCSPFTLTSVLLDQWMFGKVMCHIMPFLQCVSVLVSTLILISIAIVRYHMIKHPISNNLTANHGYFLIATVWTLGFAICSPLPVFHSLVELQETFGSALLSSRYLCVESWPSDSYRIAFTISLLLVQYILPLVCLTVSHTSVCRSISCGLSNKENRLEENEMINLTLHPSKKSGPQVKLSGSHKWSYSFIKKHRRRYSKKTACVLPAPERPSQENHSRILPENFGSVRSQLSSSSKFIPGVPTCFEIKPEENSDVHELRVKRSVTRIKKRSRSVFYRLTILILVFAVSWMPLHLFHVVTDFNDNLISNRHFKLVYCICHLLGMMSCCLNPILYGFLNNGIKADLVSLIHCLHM
Summary of the method: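 Radioligand displacement binding on cloned human chimeric NPY5 receptors, with [125I]PYY as the labelled ligand.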

[14] = target: T4, Neuropeptide Y receptor type 5 (Rattus norvegicus, UniProt Q63634); experiment: Binding affinity to the rat Neuropeptide Y receptor type 5 was determined using [125I]- [Leu31,Pro34]PYY as radioligand
T4 sequence (Q63634 whole entry): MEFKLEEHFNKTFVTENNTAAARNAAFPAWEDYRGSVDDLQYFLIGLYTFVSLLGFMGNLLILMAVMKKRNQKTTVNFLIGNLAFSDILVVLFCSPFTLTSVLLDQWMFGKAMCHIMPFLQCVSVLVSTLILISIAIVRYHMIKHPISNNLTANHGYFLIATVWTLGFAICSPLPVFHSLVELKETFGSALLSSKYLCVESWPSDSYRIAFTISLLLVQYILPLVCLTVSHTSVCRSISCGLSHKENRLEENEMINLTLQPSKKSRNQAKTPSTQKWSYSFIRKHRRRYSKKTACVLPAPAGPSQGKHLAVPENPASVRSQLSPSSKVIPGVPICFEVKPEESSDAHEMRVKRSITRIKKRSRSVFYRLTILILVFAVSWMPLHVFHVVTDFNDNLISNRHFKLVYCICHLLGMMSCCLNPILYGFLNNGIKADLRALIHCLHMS
Summary of the method: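 Whole rat brain membranes; radioligand [125I][Leu31,Pro34]PYY, with 1 μM BIBP3226 present to block NPY-1 receptors.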

Cmax [1]: 0.213 µM
Cmax [2]: 8.55 µM
Cmax [3]: 4.42 µM
half-life [4]: 96 min
half-life [5]: 66 min
half-life [6]: 66 min
Tmax [7]: 30 min
Tmax [8]: 30 min
Tmax [9]: 30 min
IC50 [10]: 0.4 nM
IC50 [11]: > 1000 nM
IC50 [12]: > 1000 nM
Ki [13]: 1.2 nM
Ki [14]: 1.7 nM
Compound: CC(C)(C)OCCOc1ccc(-c2nc(-c3cccc(C#N)c3)c[nH]2)cn1
